Measured values of several laboratories.
Protocols differ between the studies behind these lines.
Target: RAC-alpha serine/threonine-protein kinase (AKT1, Homo sapiens, UniProt P31749)

Compound | observed | mode | method | tested at | measurement | result
CS(=O)(=O)Nc1cccc(-c2csc(NC(=O)CSc3nc4nccnc4c(=O)n3CCc3ccccc3)n2)c1 | enzyme activity | inhibitor | – | 10 µM | inhibition | 1%
CN(C)C1CCN(CC#Cc2nn(C3CCCC3)c3nc(NCc4ccccc4)ncc23)C1 (stereo not shown) | enzyme activity | inhibitor | FRET | 0.1 µM | inhibition | 4%
FC(F)(F)Oc1cccc(-c2cnc3ccc(-c4ccncc4)nn23)c1 | enzyme activity | inhibitor | radiometric | 1 µM | activity vs control | 90%
Cc1ccc(Nc2nccc(N(C)c3ccc4c(C)n(C)nc4c3)n2)cc1S(N)(=O)=O | enzyme activity | inhibitor | – | 10 µM | inhibition | 6%
Oc1cccc(-c2nc(N3CCOCC3)c3oc4ncccc4c3n2)c1 | enzyme activity | inhibitor | – | 10 µM | remaining activity | 78%
Nc1ncnc2occ(-c3ccc(NC(=O)Nc4cc(C(F)(F)F)ccc4F)cc3)c12 | cell-free assay | inhibitor | – | 20 µM | remaining signal | 100%
COc1cc(Cl)c(C(=O)N[C@@H](CN[C@H]2CC[C@@H](N)CC2)Cc2ccc(C#N)cc2)cc1-c1ccc(CN[C@H](C)c2ccc(C)cc2)o1 | enzyme activity | inhibitor | – | 1 µM | remaining activity | 85%
CCN(CC)CCNC(=O)c1c(C)[nH]c(/C=C2\C(=O)Nc3ccc(F)cc32)c1C | cell-free assay | – | – | 0.5 µM | remaining signal | 105%
Nc1c(C(=O)NCc2ccc(C(=O)NCCCC3CCCCC3)cc2)cnn1-c1ccccc1 | cell-free assay | – | competition with immobilised ligand | 0.1 µM | remaining binding | 100%
COc1cc(Nc2cnc(C#N)c(O[C@H](C)CN(C)C)n2)ncc1-c1cnn(C)c1 | enzyme activity | inhibitor | radiometric | 10 µM | remaining activity | 87%
Cn1cnc(Br)c1C1=CN(c2ncnc3[nH]cnc23)CCS1 | enzyme activity | inhibitor | radiometric | 2 µM | inhibition | 84.3%
Cc1nc(C2CCN(C(=O)c3ccc(OC(F)(F)F)cc3N)CC2)c2ncc(N3CCN(C)CC3)cc2n1 | cell-free assay | – | competition with immobilised ligand | 1 µM | remaining binding | 100%
C[C@@H]1CCN(C(=O)CC#N)C[C@@H]1N(C)c1ncnc2[nH]ccc12 | cell-free assay | inhibitor | – | 0.5 µM | remaining signal | 90.3%
CCCOc1ccc([C@H]2[C@H](C(=O)O)[C@@H](c3ccc4c(c3)OCO4)CN2CC(=O)Nc2c(CC)cccc2CC)cc1 | cell-free assay | – | competition with immobilised ligand | 1 µM | remaining binding | 97%
CC(C)(O)[C@H]1CC[C@H](Nc2ccc3ncc(-c4cccc(C(F)(F)F)c4)n3n2)CC1 | enzyme activity | inhibitor | – | 1 µM | remaining activity | 93.2%
C=CC(=O)Nc1cc(Nc2nccc(Nc3cc(Cl)c(F)cc3C(C)(C)O)n2)c(OC)cc1N1CC[C@@H](N(C)C)C1 | enzyme activity | inhibitor | – | 1 µM | inhibition | -5%
COc1cc(/C=C/C(=O)CC(=O)/C=C/c2ccc(O)c(OC)c2)ccc1O | enzyme activity | inhibitor | – | 1 µM | activity vs control | 102%
Cn1cncc1C1=CN(c2ncnc3[nH]cnc23)CCS1 | enzyme activity | inhibitor | radiometric | 50 nM | inhibition | 25.1%
COc1ccc2c(c1)O[C@@H](c1ccc(OC)c(OC)c1)C[C@H]2NC(=O)C1(c2ccc3c(c2)OC(F)(F)O3)CC1 | cell-free assay | – | competition with immobilised ligand | 1 µM | remaining binding | 100%

Compound | observed | mode | method | tested at | measurement | result
CC(C)(C)C(=O)c1sc(NC2CCCCC2)nc1N | enzyme activity | inhibitor | – | 10 µM | remaining activity | 90%
CNc1cccc2cc(C(=O)Nc3ccc(C(=O)O)cc3)c(=O)[nH]c12 | enzyme activity | inhibitor | – | 10 µM | inhibition | 2.2%
CCOc1cc(-c2nncn2C)ccc1Nc1ncc2cc(C)nc(NCC(C)(C)C)c2n1 | enzyme activity | inhibitor | FRET | 1 µM | inhibition | < 15%
Cc1cc(NC(=O)c2cccc3cc(-c4cccc5[nH]nc(N)c45)ccc23)ccc1F | enzyme activity | inhibitor | – | 0.1 µM | activity vs control | 107%
CN(C)C(=O)Cn1cc(-c2nc([C@@](C)(c3ccc(-c4cnc(N)nc4)cc3)C3CC3)no2)cn1 | cell-free assay | – | competition with immobilised ligand | 1 µM | remaining binding | 94%
Nc1nc(Nc2ccccc2)sc1C(=O)c1c(F)cccc1F | enzyme activity | inhibitor | – | 10 µM | remaining activity | 84%
O=C(Nc1cnn(-c2csc(C(=O)NC3COC3)c2)c1)Nc1c(F)cccc1Cl | enzyme activity | inhibitor | – | 5 µM | remaining activity | 105%
COCCOc1nc(-c2ccc(Cl)nc2)nc2c1CN(C(=O)c1ncn3ccccc13)CC2 | cell-free assay | – | competition with immobilised ligand | 0.1 µM | remaining binding | 82%
CC(C)c1ccc(NC(=O)c2cccs2)c(-c2nc3ccccc3[nH]c2=O)c1 | enzyme activity | inhibitor | – | 1 µM | activity vs control | 120%
Nc1nc(Nc2ccc(S(N)(=O)=O)cc2)nn1C(=O)c1c(F)cccc1F | cell-free assay | – | – | 0.5 µM | remaining signal | 120%
FC(F)c1nc2ccccc2n1-c1nc(N2CCOCC2)nc(N2CCOCC2)n1 | enzyme activity | inhibitor | – | 10 µM | remaining activity | 123%
CNCc1ccccc1-c1csc([C@@H](C)Nc2nc(C)nc3cc(OC)c(OC)cc23)c1 | cell-free assay | – | competition with immobilised ligand | 1 µM | remaining binding | 100%
COc1cc2ncnc(Nc3ccc(Oc4ccccc4)cc3C)c2cc1OC | enzyme activity | inhibitor | – | 1 µM | inhibition | 0%
Oc1cccc(-c2nc(N3CCOCC3)c3oc4ncccc4c3n2)c1 | cell-free assay | – | – | 0.5 µM | remaining signal | 95.3%
CNC(=O)c1cc(Oc2ccc(NC(=O)Nc3ccc(Cl)c(C(F)(F)F)c3)cc2)ccn1 | enzyme activity | inhibitor | – | 0.3 µM | inhibition | -6%
CCCOc1ccc(OC)c(F)c1C(=O)c1ccc(C(=O)N[C@@H]2CNC[C@H]2NC(=O)c2ccc3[nH]ncc3c2)cc1 | enzyme activity | inhibitor | – | 10 µM | remaining activity | 20%
C[C@@H]1CN(c2cc(-c3nn(C)c4ccc(OC5(C)CC5)cc34)ncn2)C[C@H](C)O1 | cell-free assay | – | competition with immobilised ligand | 1 µM | remaining binding | 100%
CCN(CC)c1ccc(C2=NNC(=O)CC2C)cc1[N+](=O)[O-] (stereo not shown) | enzyme activity | inhibitor | – | 10 µM | remaining activity | 81%
